Among the data in ChEMBL document CHEMBL1134338, “cis-Unsaturated analogues of 3,8,13,18,23-pentaazapentacosane (BE-4-4-4-4): synthesis and growth inhibitory effects on human prostate cancer cell lines” (2001) are IC50 values, retold here.

Holding throughout (type): functional
For one assay, the system named is LNCaP. Kind of assay: Inhibition of cell growth was determined in LNCaP cell line of human prostate tumor using MTT assay, on day 6 after treatment. The settings on record: 144 h, read-out: ID50 (the source's name). The gist of the method: (§1)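 Cells in Eagle's MEM with 10% fetal calf serum and nonessential amino acids were seeded at 500 cells/well and incubated overnight at 37 °C in humidified 95% air/5% CO2. Drug dilutions were then added, each concentration in quadruplicate, with buffer-only control columns, for 6 days. MTT (25 µL of 5 mg/mL) was added for 4 h at 37 °C.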

The test system of another assay is PC-3. As to the kind of experiment: Inhibition of cell growth was determined in PC-3 cell line of human prostate tumor using MTT assay, on day 6 after treatment. The settings on record: PC-3, 144 h, read-out: ID50 (the source's name). The essentials:
as §1
(In general: Tetrazolium assays rely on reduction of a dye to a coloured formazan, in cell work by metabolically active cells.)

For the next assay, the system named is DU-145. Kind of assay: Inhibition of cell growth was determined in DU145 cell line of human prostate tumor using MTT assay, on day 6 after treatment. The settings on record: DU-145, 144 h, read-out: ID50 (the source's name). The gist of the method:
as §1

The subject of a further assay is DuPro. As to the kind of experiment: Inhibition of cell growth was determined in DUPRO cell line of human prostate tumor using MTT assay, on day 6 after treatment. Particulars: 144 h, read-out: ID50 (the source's name). The essentials:
as §1

A value given as a limit tells only on which side of the number the result lay.

As to `CCNCCCCNC/C=C\CNC/C=C\CNCCCCNCC`, the values for the IC50 in the assay with LNCaP and with PC-3 were 150 nM and above 31200 nM, respectively.

On to `CCNCCCCNC/C=C\CNCCCCNCCCCNCC`, for which the IC50 is 90 nM with LNCaP, above 31200 nM in the assay on PC-3 and 80 nM with DU-145.

Regarding `CCNC/C=C\CNC/C=C\CNCCCCNCCCCNCC`, the results for the IC50 in the assay on LNCaP and in the assay with PC-3 were 150 nM and above 31200 nM, respectively.

In the case of `CCNC/C=C\CNCCCCNCCCCNCCCCNCC`, the IC50 in the assay with LNCaP was 140 nM.

As to `CCNC/C=C\CNCCCCNCCCCNC/C=C\CNCC`, the IC50 was found to be 300 nM with LNCaP, 250 nM in the assay on DuPro and 500 nM with PC-3.

On to `CCNC/C=C\CNC/C=C\CNC/C=C\CNCCCCNCC`, for which the IC50 in the assay with LNCaP is 240 nM; in the assay with DuPro it was above 31200 nM; with PC-3 it was above 31200 nM.

For the compound `CCNC/C=C\CNCCCCNC/C=C\CNCCCCNCC`, the IC50 was 540 nM in the assay with LNCaP, above 31200 nM in the assay with DuPro, above 31200 nM in the assay on PC-3 and 340 nM in the assay on DU-145.

In the case of `CCNC/C=C\CNC/C=C\CNCCCCNC/C=C\CNCC`, the IC50 in the assay with LNCaP was 320 nM; in the assay with DuPro, above 31200 nM.

Consider `CCNC/C=C\CNC/C=C\CNC/C=C\CNC/C=C\CNCC`, for which the IC50 in the assay with LNCaP was found to be 550 nM; with PC-3 it was 200 nM.
